Data on one molecule can be found in ChEMBL document CHEMBL4376814, “Novel cyclin-dependent kinase 9 (CDK9) inhibitor with suppression of cancer stemness activity against non-small-cell lung cancer” (Eur J Med Chem, 2019).

For orientation: IC50 means the midpoint of a concentration-inhibition curve. By inhibition is commonly meant the change of the read-out against control, counted positive when it falls.

The source made the active and inactive calls. No cut-off for these calls is given here.

The target in one test is CDK6/cyclin D3 (Homo sapiens, UniProt Q00534). The experiment in a line: Inhibition of recombinant full-length human CDK6/cyclinD3 using histone H1 as substrate measured after 40 mins in presence of [gamma33P]ATP by scintillation counting method. In kind it is protein-complex assay.
Test [1] addresses CDK9/cyclin T1 (Homo sapiens) (UniProt O60563+P50750). Briefly: Inhibition of recombinant full-length human CDK9/cyclinT1 at 500 nM using KTFCGTPEYLAPEVRREPRILSEEEQEMFRDFDYIADWC peptide as substrate measured after 40 mins in presence of [gamma33P]ATP by scintillation counting method relative to control. In kind it is protein-complex assay. The method, boiled down:
(§1)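 Percent inhibition of kinase activity at a single compound concentration, measured by the outsourced Eurofins KinaseProfiler panel. Values are the mean of two independent experiments.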

Test [2] deals with A549. The experiment in a line: Inhibition of colony formation in human A549 cells after 12 days by crystal violet staining based assay. In kind it is functional, cell-based. An outline of the steps: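 Cells exposed to compound, then washed, trypsinized and reseeded at 300 cells per well in 6-well plates. Colonies grew 10-14 days (legend: 12 days), were fixed in methanol 30 min, stained overnight with 0.5% crystal violet and imaged.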

The subject of test [3] is NCI-H1299. Briefly: Induction of apoptosis in human H1299 cells assessed as viable cells at 1 uM after 48 hrs by AnnexinV-FITC/PI staining-based flow cytometric analysis (reference value: 97.1%). In kind it is functional. Particulars: NCI-H1299, 48 h, read-out: Activity.
Test [4] deals with NCI-H1299. The experiment in a line: Induction of apoptosis in human H1299 cells assessed as activation of caspase 3 at 0.25 to 1 uM after 24 hrs by Western blot analysis. In kind it is functional, cell-based. An outline of the steps:
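A549 or H1299 cells exposed to the indicated concentrations for 24 h. Protein extracts then immunoblotted for apoptosis-pathway proteins (Bcl2, Bim, cleaved caspase 3).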
(In western blotting, separated proteins are transferred to a membrane and probed.)

Test [5] deals with A549. The experiment in a line: Down regulation of CDK9 expression in human A549 cells at 0.25 to 1 uM after 24 hrs by Western blot analysis. In kind it is functional, cell-based. The method, boiled down:
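A549 and H1299 cells treated for 24 h with serial dilutions alongside a DMSO control. Protein extracts resolved and immunoblotted.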

Test [6] has as its system NCI-H1299. The experiment in a line: Inhibition of tumorsphere formation in human H1299 cells after 2 weeks by microscopic analysis. In kind it is functional, cell-based.
Test [7] has as its system NCI-H1299. The experiment in a line: Inhibition of tumorsphere formation in human H1299 cells assessed as reduction in side population ratio by PI/Hoechst 33342 staining based flow cytometry. In kind it is functional, cell-based. For orientation: In flow cytometry, cells or beads pass a laser one at a time.
Test [8] has as its target NUAK family SNF1-like kinase 1 (Homo sapiens) (UniProt O60285). The experiment in a line: Inhibition of recombinant human ARK5 (2 to end residues) at 1 uM using KKKVSRSGLYRSPSMPENLNRPR as substrate measured after 40 mins in presence of [gamma33P]ATP by scintillation counting method relative to control.
For test [9], the target named is Cytoplasmic tyrosine-protein kinase BMX (Homo sapiens) (UniProt P51813). Briefly: Inhibition of full-length recombinant human BMX at 1 uM using poly(Glu, Tyr) 4:1 as substrate measured after 40 mins in presence of [gamma33P]ATP by scintillation counting method relative to control. The method, boiled down:
as §1

The target of test [10] is SRSF protein kinase 3 (Homo sapiens) (UniProt Q9UPE1). Briefly: Inhibition of recombinant full-length human MSSK1 at 1 uM using ERMRPRKRQGSVRRRV as substrate measured after 40 mins in presence of [gamma33P]ATP by scintillation counting method relative to control.
In test [11] the target is Serine/threonine-protein kinase 26 (Homo sapiens) (UniProt Q9P289). Briefly: Inhibition of recombinant human MST4 (4 to 304 residues) at 1 uM using RLGRDKYKTLRQIRQ as substrate measured after 40 mins in presence of [gamma33P]ATP by scintillation counting method relative to control.
Test [12] has as its target Serine/threonine-protein kinase 38-like (Homo sapiens) (UniProt Q9Y2H1). Briefly: Inhibition of recombinant human NDR2 (83 to end residues) at 1 uM using RSRSRSRSRSRSRSR as substrate measured after 120 mins in presence of [gamma33P]ATP by scintillation counting method relative to control.
The target of test [13] is Cyclin-dependent kinase 2/cyclin E1 (Homo sapiens) (UniProt P24864+P24941). Briefly: Inhibition of recombinant full-length human CDK2/cyclinE at 1 uM using Histone H1 as substrate measured after 40 mins in presence of [gamma33P]ATP by scintillation counting method relative to control. In kind it is protein-complex assay.
Test [14] deals with Cyclin-dependent kinase 14/Cyclin-Y (Homo sapiens) (UniProt O94921+Q8ND76). The experiment in a line: Inhibition of human CDK14/cyclinY at 1 uM by radiometric method relative to control. In kind it is protein-complex assay. An outline of the steps:
as §1

Test [15] addresses Serine/threonine-protein kinase PAK 1 (Homo sapiens) (UniProt Q13153). Briefly: Inhibition of recombinant human PAK1 (150 to end residues) at 1 uM using RRRLSFAEPG as substrate measured after 40 mins in presence of [gamma33P]ATP by scintillation counting method relative to control.
Test [16] deals with Rho-associated protein kinase 2 (Homo sapiens) (UniProt O75116). The experiment in a line: Inhibition of human ROCK2 (11 to 552 residues) at 1 uM using KEAKEKRQEQIAKRRRLSSLRASTSKSGGSQK as substrate measured after 40 mins in presence of [gamma33P]ATP by scintillation counting method relative to control. The method, boiled down:
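Percent inhibition at 1 µM was measured by the contract KinaseProfiler service (Eurofins) on the human kinase. Values are the mean of two independent experiments.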

Test [17] concerns the target G protein-coupled receptor kinase 5 (Homo sapiens) (UniProt P34947). The experiment in a line: Inhibition of recombinant full-length human GRK5 at 1 uM using casein as substrate measured after 40 mins in presence of [gamma33P]ATP by scintillation counting method relative to control.
Test [18] deals with Transcription initiation factor TFIID subunit 1-like (Homo sapiens) (UniProt Q8IZX4). Briefly: Inhibition of recombinant human TAF1L (1428 to end residues) at 1 uM using RRRFRPASPLRGPPK as substrate after 120 mins in presence of [gamma33P]ATP by scintillation counting analysis relative to control.
Test [19] deals with Angiopoietin-1 receptor (Homo sapiens), Q02763 [Q939H,Q940H,Y897S]. Briefly: Inhibition of human Tie2 Q939H/Q940H/Y897S mutant (771 to end residues) at 1 uM using EFPIYDFLPAKKK as substrate measured after 40 mins in presence of [gamma33P]ATP by scintillation counting method relative to control. The method, boiled down:
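Single-point inhibition at 1 µM was measured in the Eurofins KinaseProfiler panel. Values are the mean of two independent experiments.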

Test [20] deals with Tau-tubulin kinase 2 (Homo sapiens) (UniProt Q6IQ55). Briefly: Inhibition of recombinant human TTBK2 (1 to 331 residues) at 1 uM using casein as substrate measured after 40 mins in presence of [gamma33P]ATP by scintillation counting method relative to control.
For test [21], the target named is Serine/threonine-protein kinase ULK3 (Homo sapiens) (UniProt Q6PHR2). The experiment in a line: Inhibition of recombinant full-length human ULK3 at 1 uM using casein as substrate measured after 40 mins in presence of [gamma33P]ATP by scintillation counting method relative to control.
Test [22] deals with Vascular endothelial growth factor receptor 2 (Homo sapiens) (UniProt P35968). The experiment in a line: Inhibition of recombinant human KDR (790 to end residues) at 1 uM using MBP as substrate measured after 40 mins in presence of [gamma33P]ATP by scintillation counting method relative to control.
Chain of Vascular endothelial growth factor receptor 2 (Homo sapiens) (P35968 whole entry): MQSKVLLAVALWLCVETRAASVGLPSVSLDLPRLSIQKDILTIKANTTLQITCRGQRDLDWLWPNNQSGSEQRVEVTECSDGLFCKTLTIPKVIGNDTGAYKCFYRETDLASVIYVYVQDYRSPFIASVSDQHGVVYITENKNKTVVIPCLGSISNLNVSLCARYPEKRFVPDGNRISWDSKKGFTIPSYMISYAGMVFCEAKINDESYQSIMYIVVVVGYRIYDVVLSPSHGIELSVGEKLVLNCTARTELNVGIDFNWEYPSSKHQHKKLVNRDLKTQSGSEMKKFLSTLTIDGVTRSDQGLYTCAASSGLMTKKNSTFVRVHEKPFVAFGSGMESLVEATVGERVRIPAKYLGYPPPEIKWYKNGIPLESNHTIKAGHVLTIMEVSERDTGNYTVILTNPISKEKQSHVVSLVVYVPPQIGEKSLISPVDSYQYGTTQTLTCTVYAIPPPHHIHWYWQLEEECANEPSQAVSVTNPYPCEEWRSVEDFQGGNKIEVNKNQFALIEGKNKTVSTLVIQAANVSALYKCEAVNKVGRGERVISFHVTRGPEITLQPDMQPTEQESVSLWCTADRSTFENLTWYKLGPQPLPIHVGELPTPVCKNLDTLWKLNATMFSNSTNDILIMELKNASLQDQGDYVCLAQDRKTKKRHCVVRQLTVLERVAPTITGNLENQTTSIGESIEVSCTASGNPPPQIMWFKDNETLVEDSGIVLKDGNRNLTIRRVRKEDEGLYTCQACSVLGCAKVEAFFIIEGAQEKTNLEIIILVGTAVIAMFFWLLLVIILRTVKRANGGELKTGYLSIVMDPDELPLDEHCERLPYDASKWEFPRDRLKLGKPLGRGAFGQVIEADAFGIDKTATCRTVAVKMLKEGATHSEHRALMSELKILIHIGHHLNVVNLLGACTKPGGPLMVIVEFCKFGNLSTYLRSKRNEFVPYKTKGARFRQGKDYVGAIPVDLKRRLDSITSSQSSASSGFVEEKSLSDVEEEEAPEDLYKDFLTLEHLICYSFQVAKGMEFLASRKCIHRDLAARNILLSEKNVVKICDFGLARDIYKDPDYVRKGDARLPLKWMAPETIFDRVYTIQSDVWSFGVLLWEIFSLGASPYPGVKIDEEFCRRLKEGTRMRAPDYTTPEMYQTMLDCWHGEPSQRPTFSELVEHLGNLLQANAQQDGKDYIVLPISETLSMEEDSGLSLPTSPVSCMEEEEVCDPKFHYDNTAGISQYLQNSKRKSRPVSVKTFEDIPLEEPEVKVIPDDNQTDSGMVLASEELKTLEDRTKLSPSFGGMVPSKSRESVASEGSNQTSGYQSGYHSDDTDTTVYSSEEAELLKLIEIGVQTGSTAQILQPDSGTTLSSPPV

Chain of Transcription initiation factor TFIID subunit 1-like (Homo sapiens) (Q8IZX4 whole entry): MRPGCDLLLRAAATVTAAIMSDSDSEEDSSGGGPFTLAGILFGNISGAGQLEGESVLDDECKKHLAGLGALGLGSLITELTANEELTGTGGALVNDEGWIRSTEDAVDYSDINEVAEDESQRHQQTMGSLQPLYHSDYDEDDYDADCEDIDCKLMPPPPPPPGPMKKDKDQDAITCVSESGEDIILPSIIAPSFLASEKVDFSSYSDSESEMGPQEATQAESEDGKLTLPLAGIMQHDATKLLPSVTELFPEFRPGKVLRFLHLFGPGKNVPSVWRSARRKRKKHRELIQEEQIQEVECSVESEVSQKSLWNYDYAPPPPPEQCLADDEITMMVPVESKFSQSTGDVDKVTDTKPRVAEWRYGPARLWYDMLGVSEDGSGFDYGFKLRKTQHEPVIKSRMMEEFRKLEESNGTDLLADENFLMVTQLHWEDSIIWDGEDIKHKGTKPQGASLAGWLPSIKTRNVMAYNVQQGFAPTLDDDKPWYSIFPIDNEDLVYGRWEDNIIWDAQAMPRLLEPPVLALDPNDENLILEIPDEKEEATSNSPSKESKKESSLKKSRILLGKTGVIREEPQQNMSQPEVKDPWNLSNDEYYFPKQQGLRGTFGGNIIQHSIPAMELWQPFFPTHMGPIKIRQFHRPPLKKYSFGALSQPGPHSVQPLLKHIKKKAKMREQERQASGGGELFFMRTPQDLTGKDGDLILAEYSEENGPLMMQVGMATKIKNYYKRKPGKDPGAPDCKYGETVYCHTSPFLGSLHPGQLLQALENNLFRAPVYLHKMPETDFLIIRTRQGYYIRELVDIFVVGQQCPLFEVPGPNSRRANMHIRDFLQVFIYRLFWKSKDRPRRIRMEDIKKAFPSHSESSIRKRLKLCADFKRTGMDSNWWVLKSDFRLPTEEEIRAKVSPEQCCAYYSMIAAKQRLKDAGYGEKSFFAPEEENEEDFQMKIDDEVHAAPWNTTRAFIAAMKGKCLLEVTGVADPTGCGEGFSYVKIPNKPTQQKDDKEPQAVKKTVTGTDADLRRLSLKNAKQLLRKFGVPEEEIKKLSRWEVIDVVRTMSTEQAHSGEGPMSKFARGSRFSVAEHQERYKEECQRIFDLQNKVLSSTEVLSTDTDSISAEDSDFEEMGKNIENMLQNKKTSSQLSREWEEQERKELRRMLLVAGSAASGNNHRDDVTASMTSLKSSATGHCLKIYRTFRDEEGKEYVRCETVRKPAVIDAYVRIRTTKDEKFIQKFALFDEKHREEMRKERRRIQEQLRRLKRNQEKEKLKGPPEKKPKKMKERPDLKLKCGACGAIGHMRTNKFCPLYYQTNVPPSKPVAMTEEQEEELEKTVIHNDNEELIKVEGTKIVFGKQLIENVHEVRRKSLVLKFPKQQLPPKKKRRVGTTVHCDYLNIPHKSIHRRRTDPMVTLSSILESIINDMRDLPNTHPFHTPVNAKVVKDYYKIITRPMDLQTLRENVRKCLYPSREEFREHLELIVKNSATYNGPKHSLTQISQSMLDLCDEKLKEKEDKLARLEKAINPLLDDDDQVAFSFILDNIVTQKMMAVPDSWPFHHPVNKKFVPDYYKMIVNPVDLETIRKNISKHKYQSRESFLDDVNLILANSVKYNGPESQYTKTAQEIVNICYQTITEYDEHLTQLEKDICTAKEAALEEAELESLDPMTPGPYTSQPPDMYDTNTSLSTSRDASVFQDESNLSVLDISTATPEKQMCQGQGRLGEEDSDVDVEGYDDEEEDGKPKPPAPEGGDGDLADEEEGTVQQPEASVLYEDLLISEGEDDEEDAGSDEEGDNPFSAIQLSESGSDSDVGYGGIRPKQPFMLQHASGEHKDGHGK
Chain of SRSF protein kinase 3 (Homo sapiens) (Q9UPE1 whole entry, the tested form may be a part): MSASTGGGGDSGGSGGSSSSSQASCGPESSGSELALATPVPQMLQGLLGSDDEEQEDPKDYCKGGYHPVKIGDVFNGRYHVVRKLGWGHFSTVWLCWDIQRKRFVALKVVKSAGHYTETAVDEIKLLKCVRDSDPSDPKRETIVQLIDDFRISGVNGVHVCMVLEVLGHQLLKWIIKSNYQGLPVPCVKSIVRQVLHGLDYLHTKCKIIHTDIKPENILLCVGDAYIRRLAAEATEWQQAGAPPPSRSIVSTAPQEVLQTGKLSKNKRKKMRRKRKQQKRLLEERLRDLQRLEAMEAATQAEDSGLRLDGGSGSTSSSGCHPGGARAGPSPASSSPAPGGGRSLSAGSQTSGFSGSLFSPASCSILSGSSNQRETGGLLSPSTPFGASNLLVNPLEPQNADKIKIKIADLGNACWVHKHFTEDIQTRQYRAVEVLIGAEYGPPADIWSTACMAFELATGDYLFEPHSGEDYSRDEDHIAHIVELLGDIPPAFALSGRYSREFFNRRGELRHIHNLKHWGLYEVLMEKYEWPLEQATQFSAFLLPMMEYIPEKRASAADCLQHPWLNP
Chain of CDK6/cyclin D3 (P30281 whole entry): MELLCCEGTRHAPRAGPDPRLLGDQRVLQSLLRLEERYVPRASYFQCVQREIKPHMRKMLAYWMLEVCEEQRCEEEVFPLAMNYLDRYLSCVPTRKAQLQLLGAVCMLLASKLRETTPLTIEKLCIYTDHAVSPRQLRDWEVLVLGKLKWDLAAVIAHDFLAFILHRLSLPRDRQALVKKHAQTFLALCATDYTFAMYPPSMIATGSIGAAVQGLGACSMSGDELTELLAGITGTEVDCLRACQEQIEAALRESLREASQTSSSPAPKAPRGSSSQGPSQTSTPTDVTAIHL
Chain of CDK6/cyclin D3 (Q00534 whole entry): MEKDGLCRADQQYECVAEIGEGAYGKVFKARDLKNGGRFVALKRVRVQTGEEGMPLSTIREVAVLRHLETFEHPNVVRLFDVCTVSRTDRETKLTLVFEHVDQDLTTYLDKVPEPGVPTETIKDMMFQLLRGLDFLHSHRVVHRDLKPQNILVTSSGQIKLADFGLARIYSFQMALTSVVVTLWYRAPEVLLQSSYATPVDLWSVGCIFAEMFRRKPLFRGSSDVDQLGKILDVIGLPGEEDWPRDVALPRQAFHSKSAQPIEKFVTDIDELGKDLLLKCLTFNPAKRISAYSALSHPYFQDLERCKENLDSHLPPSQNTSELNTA
Chain of Serine/threonine-protein kinase 38-like (Homo sapiens) (Q9Y2H1 2-464 limits assumed): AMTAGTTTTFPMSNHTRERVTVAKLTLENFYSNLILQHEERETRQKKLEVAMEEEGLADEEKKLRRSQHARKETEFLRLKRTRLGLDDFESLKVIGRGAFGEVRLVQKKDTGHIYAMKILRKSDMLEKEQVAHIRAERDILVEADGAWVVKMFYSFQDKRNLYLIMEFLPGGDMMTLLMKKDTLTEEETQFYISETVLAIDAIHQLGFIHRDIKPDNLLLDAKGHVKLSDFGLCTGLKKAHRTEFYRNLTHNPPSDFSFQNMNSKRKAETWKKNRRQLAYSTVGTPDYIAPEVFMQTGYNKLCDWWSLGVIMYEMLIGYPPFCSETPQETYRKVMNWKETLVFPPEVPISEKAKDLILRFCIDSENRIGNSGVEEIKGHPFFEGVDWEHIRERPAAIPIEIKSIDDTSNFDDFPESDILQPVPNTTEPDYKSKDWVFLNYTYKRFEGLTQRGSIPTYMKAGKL

For the molecule `CN(C)C(=O)c1cc2cnc(Nc3ccc(NC(=O)CCCCCCCN=C=S)cc3)nc2n1C1CCCC1`, the IC50 at CDK6/cyclin D3 came out at 145 nM. Moreover, the inhibition in test [1] is 98%; in the test with A549 [2], “Dose-dependent effect”; in the test with NCI-H1299 [6], “Dose-dependent effect”; with NCI-H1299 [7] it was “Dose-dependent effect”; in test [8] it was 79%; in test [9], 90%. Further, the inhibition in test [10] was 18%; in test [11], 6%; in [12], 20%; in test [13], 75%; in test [14], 56%; in [15] it was -5%. The inhibition in test [16] is 5%; in test [17], -2%; in test [18], 23%; in test [19], 20%; in [20], -5%; in [21] it was 9%. In test [22], the inhibition turned out to be 56%. For the same molecule, the viability at 1 µM with NCI-H1299 [3] turned out to be 89.6%. In addition, the outcome with NCI-H1299 [4] was Active. Besides, the result in the test with A549 [5] was inactive.
